{"source": "paper PMC6028884", "about": "(Clinical Pharmacokinetics, 2017)", "key": {"[1]": {"details": "cited from earlier work"}, "[2]": {"system": "plasma protein", "details": "cited from earlier work"}, "[3]": {"assay": "Population pharmacokinetic analysis", "format": "in vivo, human"}, "[4]": {"format": "in vivo, human", "procedure,_shortened": "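Used a two-compartment population PK model with first-order absorption and elimination, fitted by nonlinear mixed-effects modelling. Data were LC-MS plasma concentrations from healthy subjects and RA patients given 1–48 mg immediate-release oral doses. Simulations ran 200 replicates using demographics of RA patients from two phase IIb trials.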"}, "[5]": {"system": "cytochrome P450 (CYP) 3A", "details": "in vitro; cited from earlier work"}, "[6]": {"details": "immediate-release formulation, compared with fasting conditions; cited from earlier work"}, "[7]": {"details": "strong CYP3A inhibitor ketoconazole; cited from earlier work"}, "[8]": {"system": "rheumatoid arthritis", "details": "phase IIb studies, 12 weeks; cited from earlier work"}, "[9]": {"system": "CYP2D6", "details": "in vitro; cited from earlier work"}, "[10]": {"details": "cited from earlier work", "remark": "listed apart in the source"}, "[11]": {"details": "Population analysis, point estimate (%RSE), final model"}, "[12]": {"details": "matched on sex and creatinine clearance"}, "[13]": {"details": "steady state, matching on other covariates"}}, "note": "“Also recorded” adds a separate entry of the source."}
{"smiles": "O=C(Nc1nc2cccc(-c3ccc(CN4CCS(=O)(=O)CC4)cc3)n2n1)C1CC1", "note": "[filgotinib]", "values": [{"measurement": "oral clearance in subjects with RA compared with healthy subjects", "setting": "[1]", "result": "lower"}]}
{"smiles": "C[C@@H]1CCN(C(=O)CC#N)C[C@@H]1N(C)c1ncnc2[nH]ccc12", "note": "[tofacitinib]", "values": [{"measurement": "oral clearance in subjects with RA compared with healthy subjects", "setting": "[1]", "result": "lower"}]}
{"smiles": "CC[C@@H]1CN(C(=O)NCC(F)(F)F)C[C@@H]1c1cnc2cnc3[nH]ccc3n12", "note": "[upadacitinib, Upadacitinib]", "values": [{"measurement": "plasma protein binding", "setting": "[2]", "result": "< 50", "unit": "%"}, {"measurement": "linearity of pharmacokinetics with respect to dose", "setting": "[3]; 1-48 mg immediate-release doses", "result": "dose-proportional; also recorded: did not deviate significantly from linearity; also recorded: did not significantly deviate from linearity"}, {"measurement": "ALAG1", "setting": "[3]; Bootstrap analysis, mean", "result": 0.48, "unit": "h"}, {"measurement": "Additive residual error SD", "setting": "[3]; Bootstrap analysis, mean", "result": 0.17, "unit": "ng/mL"}, {"measurement": "Exponent for the effect of body weight on Vc/F (θ5)", "setting": "[3]; Bootstrap analysis, mean", "result": 0.50}, {"measurement": "Ka", "setting": "[3]; Bootstrap analysis, mean", "result": 20.1, "unit": "h⁻¹"}, {"measurement": "Proportional residual error SD", "setting": "[3]; Bootstrap analysis, mean", "result": 31, "unit": "%"}, {"measurement": "Q/F", "setting": "[3]; Bootstrap analysis, mean", "result": 3.24, "unit": "L/h"}, {"measurement": "Ratio of CL/F in RA patients compared with healthy subjects (θ1)", "setting": "[3]; Bootstrap analysis, mean", "result": 0.76}, {"measurement": "Ratio of CL/F in females compared with males (θ2)", "setting": "[3]; Bootstrap analysis, mean", "result": 0.86}, {"measurement": "Ratio of Vc/F in females compared with males (θ4)", "setting": "[3]; Bootstrap analysis, mean", "result": 0.75}, {"measurement": "Vc/F", "setting": "[3]; Bootstrap analysis, mean", "result": 145, "unit": "L"}, {"measurement": "Vp/F", "setting": "[3]; Bootstrap analysis, mean", "result": 65.4, "unit": "L"}, {"measurement": "ωIOV2 on ALAG1 (phase II study visits only)", "setting": "[3]; Bootstrap analysis, mean", "result": 0.079}, {"measurement": "CL/F", "setting": "[3]; Bootstrap analysis, mean (188 successful runs out of 200)", "result": 39.8, "unit": "L/h"}, {"measurement": "ALAG1", "setting": "[3]; Bootstrap analysis, median", "result": 0.48, "unit": "h"}, {"measurement": "Additive residual error SD", "setting": "[3]; Bootstrap analysis, median", "result": 0.17, "unit": "ng/mL"}, {"measurement": "Exponent for the effect of body weight on Vc/F (θ5)", "setting": "[3]; Bootstrap analysis, median", "result": 0.50}, {"measurement": "Ka", "setting": "[3]; Bootstrap analysis, median", "result": 12.2, "unit": "h⁻¹"}, {"measurement": "Proportional residual error SD", "setting": "[3]; Bootstrap analysis, median", "result": 31, "unit": "%"}, {"measurement": "Q/F", "setting": "[3]; Bootstrap analysis, median", "result": 3.23, "unit": "L/h"}, {"measurement": "Ratio of CL/F in RA patients compared with healthy subjects (θ1)", "setting": "[3]; Bootstrap analysis, median", "result": 0.76}, {"measurement": "Ratio of CL/F in females compared with males (θ2)", "setting": "[3]; Bootstrap analysis, median", "result": 0.86}, {"measurement": "Ratio of Vc/F in females compared with males (θ4)", "setting": "[3]; Bootstrap analysis, median", "result": 0.75}, {"measurement": "Vc/F", "setting": "[3]; Bootstrap analysis, median", "result": 145, "unit": "L"}, {"measurement": "Vp/F", "setting": "[3]; Bootstrap analysis, median", "result": 64.6, "unit": "L"}, {"measurement": "ωIOV2 on ALAG1 (phase II study visits only)", "setting": "[3]; Bootstrap analysis, median", "result": 0.079}, {"measurement": "CL/F", "setting": "[3]; Bootstrap analysis, median (188 successful runs out of 200)", "result": 39.8, "unit": "L/h"}, {"measurement": "ALAG1", "setting": "[3]; [11]", "result": "0.48 (0.017) h"}, {"measurement": "Additive residual error SD", "setting": "[3]; [11]", "result": "0.18 (13) ng/mL"}, {"measurement": "Proportional residual error SD", "setting": "[3]; [11]", "result": "31 (13) %"}, {"measurement": "Q/F", "setting": "[3]; [11]", "result": "3.23 (2.5) L/h"}, {"measurement": "Ratio of CL/F in RA patients compared with healthy subjects (θ1)", "setting": "[3]; [11]", "result": "0.76 (2.9)"}, {"measurement": "Ratio of CL/F in females compared with males (θ2)", "setting": "[3]; [11]", "result": "0.86 (2.8)"}, {"measurement": "Ratio of Vc/F in females compared with males (θ4)", "setting": "[3]; [11]", "result": "0.75 (1.6)"}, {"measurement": "Vp/F", "setting": "[3]; [11]", "result": "64.3 (1.1) L"}, {"measurement": "ωIOV2 on ALAG1 (phase II study visits only)", "setting": "[3]; [11]", "result": "0.08 (1.5)"}, {"measurement": "Exponent for the effect of body weight on Vc/F (θ5)", "setting": "[3]; Population analysis, point estimate (%RSE), final model, (BW/74 kg)^θ5", "result": "0.50 (15.8)"}, {"measurement": "Vc/F", "setting": "[3]; Population analysis, point estimate (%RSE), final model, reference male, 74 kg", "result": "146 (2.2) L"}, {"measurement": "Ka", "setting": "[3]; Population analysis, point estimate, final model", "result": 12.3, "unit": "h⁻¹"}, {"measurement": "correlation of clearance with body weight", "setting": "[3]; in vivo", "result": "not correlated"}, {"measurement": "lower CL/F in females compared with males", "setting": "[3]; in vivo", "result": 14, "unit": "%"}, {"measurement": "effect of CYP2D6 phenotype on upadacitinib clearance", "setting": "[3]; phenotype determined from pharmacogenetic analysis", "result": "not correlated; also recorded: not a statistically significant covariate"}, {"measurement": "absorption lag time (ALAG1), estimate (95% CI)", "setting": "[3]; typical healthy male", "result": "0.48 (0.47–0.49) h"}, {"measurement": "mean absorption time (calculated as 1/Ka), estimate (95% CI)", "setting": "[3]; typical healthy male", "result": "0.08 (0.04–0.12) h"}, {"measurement": "oral clearance (CL/F), population estimate (95% bootstrap CI)", "setting": "[3]; typical healthy male, body weight 74 kg, creatinine clearance […]", "result": "39.7 (37.8–41.5) L/h"}, {"measurement": "AUC, body weight < 60 kg or > 100 kg compared with 60-100 kg", "setting": "[4]; [12]", "result": "same"}, {"measurement": "higher Cmax, body weight < 60 kg compared with 60-100 kg", "setting": "[4]; [12]", "result": "approximately 10%"}, {"measurement": "lower Cmax, body weight > 100 kg compared with 60-100 kg", "setting": "[4]; [12]", "result": "approximately 10%"}, {"measurement": "higher Cmax in females compared with males", "setting": "[4]; steady state", "result": 26, "unit": "%"}, {"measurement": "higher upadacitinib AUC in females relative to males", "setting": "[4]; [13]", "result": 16, "unit": "%"}, {"measurement": "higher upadacitinib AUC in subjects with RA relative to healthy volunteers", "setting": "[4]; [13]", "result": 32, "unit": "%"}, {"measurement": "substrate status for CYP3A", "setting": "[5]", "result": "non-sensitive substrate"}, {"measurement": "decrease of Cmax by food", "setting": "[6]", "result": "approximately 20%"}, {"measurement": "delay of time to Cmax (Tmax) by food", "setting": "[6]", "result": "approximately 2 h"}, {"measurement": "increase of upadacitinib exposures by ketoconazole", "setting": "[7]", "result": "approximately 75%"}, {"measurement": "safety profile", "setting": "[8]", "result": "acceptable safety profile"}, {"measurement": "contribution of CYP2D6 to metabolism", "setting": "[9]", "result": "potentially minor metabolic contribution; also recorded: minor contributor"}, {"measurement": "upadacitinib dose eliminated unchanged in urine", "setting": "[10]", "result": "Approximately 20%"}, {"measurement": "accumulation in plasma", "setting": "[10]; multiple twice-daily dosing", "result": "no accumulation"}, {"measurement": "dose proportionality of exposures", "setting": "[10]; over the evaluated dose range", "result": "approximately dose proportional"}, {"measurement": "functional half-life", "setting": "[10]; phase I studies, immediate-release capsules", "result": "approximately 4 h"}, {"measurement": "tolerability", "setting": "[10]; single doses up to 48 mg and multiple twice-daily doses up to 24 mg, immediate-release capsules", "result": "well-tolerated"}]}
